ChEMBL document CHEMBL3102760, “Novel PARP-1 inhibitors based on a 2-propanoyl-3H-quinazolin-4-one scaffold” (Bioorg Med Chem Lett, 2014)

How the values were obtained:
[1] = molecular target: T1, Poly [ADP-ribose] polymerase 1 (Homo sapiens, UniProt P09874); test: Inhibition of GST-tagged recombinant human PARP-1 expressed in Escherichia coli after 30 mins by fluorescence-based assay
[2] = Growth inhibition of human MDA-MB-436 cells after 7 days by SRB assay; settings: MDA-MB-436, 7 days
[3] = molecular target: T1, Poly [ADP-ribose] polymerase 1; test: Inhibition of PARP-1-mediated PARylation in H2O2-induced human HeLa cells preincubated for 3 hrs followed by H2O2 addition measured after 5 mins by Draq5 staining-based fluorescence assay; type: cell-based
Outline: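 HeLa cell PARylation assay; EC50 values are the mean of two experiments.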

[4] = Half life in human hepatocytes; type: ADME, cell-based, Hepatocyte
Mus musculus [5] = test: Toxicity in SCID beige mouse xenografted with human MX1 cells assessed as body weight loss at 200 mg/kg, ip administered qd for 5 days per week up to 3 weeks relative to control; type: organism-based; set-up: dose 200 mg/kg, route intraperitoneal; settings: in vivo
Outline: (§1)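 MX1 breast carcinoma cells were xenografted into athymic SCID beige mice, with dosing starting 7 days after tumor injection. Compound was given intraperitoneally at 200 mg/10 mL/kg, schedule qdx5/wx3w, versus a vehicle group; 8 mice per group. Tumor volume and body weight loss were read at day +38. Tumor volume was compared with the vehicle group by Mann-Whitney test.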

MX1 = test: Antitumor activity against human MX1 cells xenografted in SCID beige mouse assessed as tumor volume inhibition at 200 mg/kg, ip administered qd for 5 days per week up to 3 weeks relative to control; type: functional; set-up: scale not given: the % may be the effect or the level left; settings: route intraperitoneal; outline: as §1
[6] = Metabolic stability in human plasma assessed as compound recovery after 2 hrs; type: ADME, cell-free; settings: read-out: Drug recovery
[7] = Ratio of drug level in blood to plasma (unknown origin) after 60 mins; type: ADME; settings: blood and plasma
[8] = Efflux ratio of permeability in human Caco2 cells; type: ADME, cell-based; settings: Caco-2
Outline: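 Bidirectional Caco-2 cell monolayer permeability assay; the efflux ratio was derived from the two transport directions.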

Mus musculus [9] = test: Toxicity in SCID beige mouse xenografted with human MX1 cells assessed as lethality at 200 mg/kg, ip administered qd for 5 days per week up to 3 weeks; type: organism-based; set-up: dose 200 mg/kg, route intraperitoneal; settings: in vivo
Outline: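 Athymic SCID beige mice carrying MX1 breast carcinoma xenografts (BRCA1 deletion, BRCA2 mutation), 8 per group. Treatment began 7 days after tumour cell injection: ip at 200 mg/kg in 10 mL/kg, once daily 5 days/week for 3 weeks, with a vehicle-treated control group. Lethality was scored as deaths per group. Body-weight loss % was recorded alongside, and tumour volume was measured at day +38.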

[10] = Activity at P-gp (unknown origin); type: ADME; settings: human

T1 sequence (P09874 whole entry): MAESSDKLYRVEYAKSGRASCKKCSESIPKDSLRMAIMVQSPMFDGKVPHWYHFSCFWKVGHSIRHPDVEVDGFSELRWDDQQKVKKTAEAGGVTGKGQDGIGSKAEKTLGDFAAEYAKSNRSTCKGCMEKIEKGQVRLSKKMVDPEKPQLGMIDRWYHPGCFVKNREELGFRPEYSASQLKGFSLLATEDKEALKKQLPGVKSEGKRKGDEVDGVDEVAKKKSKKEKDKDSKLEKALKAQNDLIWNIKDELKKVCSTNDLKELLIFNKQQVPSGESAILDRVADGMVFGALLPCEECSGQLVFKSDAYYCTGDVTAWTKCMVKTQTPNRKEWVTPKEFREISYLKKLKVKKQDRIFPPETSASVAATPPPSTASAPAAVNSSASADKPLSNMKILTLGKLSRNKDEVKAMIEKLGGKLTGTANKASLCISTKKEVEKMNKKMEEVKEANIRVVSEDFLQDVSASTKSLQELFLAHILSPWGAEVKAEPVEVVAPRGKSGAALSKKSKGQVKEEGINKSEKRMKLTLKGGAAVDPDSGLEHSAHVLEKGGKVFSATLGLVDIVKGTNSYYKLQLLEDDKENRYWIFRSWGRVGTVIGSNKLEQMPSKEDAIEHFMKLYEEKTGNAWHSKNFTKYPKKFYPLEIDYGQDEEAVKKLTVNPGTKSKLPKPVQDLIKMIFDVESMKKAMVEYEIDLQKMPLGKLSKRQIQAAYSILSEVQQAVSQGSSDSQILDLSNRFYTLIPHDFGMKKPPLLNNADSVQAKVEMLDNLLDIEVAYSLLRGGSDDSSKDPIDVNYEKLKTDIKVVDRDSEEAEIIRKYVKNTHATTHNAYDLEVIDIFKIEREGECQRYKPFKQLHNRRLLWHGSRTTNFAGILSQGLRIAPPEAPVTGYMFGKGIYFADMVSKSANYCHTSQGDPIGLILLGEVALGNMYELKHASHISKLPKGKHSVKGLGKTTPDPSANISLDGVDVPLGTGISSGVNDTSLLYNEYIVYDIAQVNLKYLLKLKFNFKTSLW

| SMILES | IC50 [1] | other results |
| --- | --- | --- |
| Cc1ccc2c(c1)CCCN2C(=O)CCc1nc2ccccc2c(=O)[nH]1 | 1030 nM |  |
| Cc1oc(C(N)=O)cc1COc1ccccc1C(N)=O | 1660 nM |  |
| O=C(CCc1nc2ccccc2c(=O)[nH]1)N1CCN(C(=O)c2cccs2)CC1 | 9.8 nM | IC50 [2]: 17300 nM; half-life [4]: 9.73 h; Activity (Mus musculus [5]): 10%; EC50 [3]: 256 nM; Activity (MX1): 47%; remaining at 2 h [6]: 50%; blood plasma ratio at 1 h [7]: 0.4; efflux ratio [8]: 5.8; Activity (Mus musculus [9]): Non-toxic; Activity [10]: Not Active |
| C=CCOC(=O)N1CCCC(C(=O)N2CCN(C(=O)CCc3nc4ccccc4c(=O)[nH]3)CC2)C1 (stereo not drawn) | 300 nM |  |
| O=C1NC(=O)c2ccccc2/C1=C\Nc1ccccc1N1CCCCC1 | 1210 nM |  |
| O=C1NC(=O)c2ccccc2/C1=C\c1ccc(F)cc1 | 2540 nM |  |
| NC(=O)c1ccc(NC(=O)CCCc2nc3ccccc3c(=O)[nH]2)cc1 | 4700 nM |  |
| O=C1CN(C(=O)CSc2nc3ccccc3c(=O)[nH]2)c2ccccc2N1 | 540 nM |  |
| CC(=O)Nc1ccc(NC(=O)CCn2c(=O)[nH]c(=O)c3ccccc32)cc1 | 760 nM |  |
| NS(=O)(=O)Nc1ccc(NC(=O)CCn2c(=O)[nH]c(=O)c3ccccc32)cc1 | 410 nM |  |
| O=C(CCn1c(=O)[nH]c(=O)c2ccccc21)Nc1ccccc1F | 1520 nM |  |
| Cc1ccc(NC(=O)CCn2c(=O)[nH]c(=O)c3ccccc32)c(O)c1 | 350 nM |  |
| Cc1ccc(NS(=O)(=O)c2ccc(NC(=O)Cn3c(=O)[nH]c(=O)c4ccccc43)cc2C)c(C)c1 | 1280 nM |  |
| CC(NC(=O)Cc1n[nH]c(=O)c2ccccc12)c1ccc2c(c1)CCCC2 (stereo not drawn) | 1860 nM |  |
| O=C(Cc1n[nH]c(=O)c2ccccc12)NCCc1ccc2c(c1)OCCO2 | 280 nM |  |
| O=C(Cc1n[nH]c(=O)c2ccccc12)NCc1ccc(S(=O)(=O)N2CCOCC2)cc1 | 600 nM |  |
| O=C(CN1CCN(C(=O)Cc2n[nH]c(=O)c3ccccc23)CC1)Nc1cccc(F)c1 | 1100 nM |  |
| CCN(CC(=O)Cc1c(F)cccc1F)C(=O)Cc1n[nH]c(=O)c2ccccc12 | 600 nM |  |
| O=C(Cc1n[nH]c(=O)c2ccccc12)NCC(c1ccccc1Cl)N1CCCC1 (stereo not drawn) | 1960 nM |  |
| NC(=O)c1ccc(COc2ccccc2C(N)=O)cc1 | 820 nM |  |
| CC(NC(=O)COc1ccccc1C(N)=O)c1ccccc1 (stereo not drawn) | 820 nM |  |
| NC(=O)c1ccccc1OCC(=O)N1CC(=O)Nc2cc(C(F)(F)F)ccc21 | 1060 nM |  |
| CC(=O)c1ccc(N2CCN(C(=O)COc3ccccc3C(N)=O)CC2)c(F)c1 | 280 nM |  |
| CC(C)NS(=O)(=O)c1ccc(NC(=O)Cc2n[nH]c(=O)c3ccccc23)cc1 | 690 nM |  |
| Cn1nnc2c(C(N)=O)ncn2c1=O [TEMOZOLOMIDE] |  | IC50 [2]: 120000 nM |

Now from value to compound, other results behind:

| IC50 [1] | SMILES | other results |
| --- | --- | --- |
| 270 nM | NC(=O)C1CCN(C(=O)CCc2nc(O)c3ccccc3n2)CC1 |  |
| 42.9 nM | NC(=O)c1ccccc1OCC(=O)N1CCc2ccccc2C1 |  |
| 87.4 nM | CN(C)CC(C)(C)CN/C=C1/C(=O)NC(=O)c2ccccc21 |  |
| 28.5 nM | O=C(CCc1nc2ccccc2c(=O)[nH]1)N1CCN(C(=O)c2ccco2)CC1 |  |
| 67.1 nM | O=C(CCc1nc2ccccc2c(=O)[nH]1)N1CCN(C(=O)C2CC2)CC1 | IC50 [2]: 51100 nM; EC50 [3]: 707 nM |
| 110 nM | O=C(CCc1nc2ccccc2c(=O)[nH]1)N1CCN(C(=O)C2CCCC2)CC1 |  |
| 130 nM | O=C(CCc1nc2ccccc2c(=O)[nH]1)N1CCN(C(=O)C2CCCO2)CC1 (stereo not drawn) |  |
| 29.5 nM | O=C(CCc1nc2ccccc2c(=O)[nH]1)N1CCN(C(=O)c2ccc[nH]2)CC1 | IC50 [2]: 18100 nM; EC50 [3]: 865 nM |
| 130 nM | Cc1c(C(=O)N2CCN(C(=O)CCc3nc4ccccc4c(=O)[nH]3)CC2)oc2ccccc12 |  |
| 56.1 nM | O=C(CCc1nc2ccccc2c(=O)[nH]1)N1CCN(C(=O)c2ccc(F)cc2)CC1 | IC50 [2]: 19500 nM; half-life [4]: 10.3 h; EC50 [3]: 467 nM; remaining at 2 h [6]: 57%; blood plasma ratio at 1 h [7]: 0.4; efflux ratio [8]: 6; Activity [10]: Not Active |
| 31.9 nM | O=C(CCc1nc2ccccc2c(=O)[nH]1)N1CCN(C(=O)C2CCCNC2)CC1 (stereo not drawn) |  |
| 220 nM | C=CCN1CCCC(C(=O)N2CCN(C(=O)CCc3nc4ccccc4c(=O)[nH]3)CC2)C1 (stereo not drawn) |  |
| 87.6 nM | CC(=O)c1ccc(NC(=O)CCn2c(=O)[nH]c(=O)c3ccccc32)cc1 |  |
| 49.8 nM | O=C(Cc1n[nH]c(=O)c2ccccc12)NCc1ccc(N2CCOCC2)nc1 |  |
| 190 nM | O=C1CN(C(=O)CCc2nc3ccccc3c(=O)[nH]2)CCN1 |  |
| 130 nM | NC(=O)c1ccc(NC(=O)CCn2c(=O)[nH]c(=O)c3ccccc32)cc1 |  |
| 260 nM | O=C(c1n[nH]c(=O)c2ccccc12)N1CCN(/C=C/c2ccccc2)CC1 |  |
